Active and inactive are the calls of the source. No cut-off for these calls is given here.
Columns and labels:
Rattus norvegicus [1] = assay: Neuroprotective activity in Sprague-Dawley rat assessed as protection against acrylamide-induced decrease in adrenaline level at 50 mg/kg, ip administered 10 mins before acrylamide challenge for 3 days per week […] by ELISA (reference value: -40%); format: functional; parameters: scale not given: the % may be the effect or the level left; settings: route intraperitoneal
Rattus norvegicus [2] = assay: Neuroprotective activity in Sprague-Dawley rat assessed as protection against acrylamide-induced decrease in noradrenaline level at 50 mg/kg, ip administered 10 mins before acrylamide challenge for 3 days per week […] by ELISA (reference value: -21%); format: functional; parameters: scale not given: the % may be the effect or the level left; settings: route intraperitoneal
Rattus norvegicus [3] = assay: Neuroprotective activity in Sprague-Dawley rat assessed as protection against acrylamide-induced decrease in dopamine level at 50 mg/kg, ip administered 10 mins before acrylamide challenge for 3 days per week […] by spectrofluorometrically (reference value: -16%); format: functional; parameters: scale not given: the % may be the effect or the level left; settings: route intraperitoneal
Rattus norvegicus [4] = assay: Neuroprotective activity in Sprague-Dawley rat assessed as protection against acrylamide-induced increase of malondialdehyde level at 50 mg/kg, ip administered 10 mins before acrylamide challenge for 3 days per week […] by spectrofluorometrically (reference value: 31%); format: functional; settings: route intraperitoneal
Rattus norvegicus [5] = assay: Neuroprotective activity in Sprague-Dawley rat assessed as protection against acrylamide-induced decrease of glutathione level at 50 mg/kg, ip administered 10 mins before acrylamide challenge for 3 days per week […] by spectrofluorometrically (reference value: -27%); format: functional; parameters: scale not given: the % may be the effect or the level left; settings: route intraperitoneal
Rattus norvegicus [6] = assay: Neuroprotective activity in Sprague-Dawley rat assessed as protection against acrylamide-induced increase of LDH level at 50 mg/kg, ip administered 10 mins before acrylamide challenge for 3 days per week for 3 weeks by spectrofluorometrically (reference value: 67%); settings: route intraperitoneal
Rattus norvegicus [7] = assay: Neuroprotective activity in Sprague-Dawley rat assessed as protection against acrylamide-induced decrease of creatine kinase level at 50 mg/kg, ip administered 10 mins before acrylamide challenge for 3 days per week for 3 weeks by spectrofluorometrically (reference value: -73%); parameters: scale not given: the % may be the effect or the level left; settings: route intraperitoneal
Rattus norvegicus [8] = assay: Neuroprotective activity in Sprague-Dawley rat assessed as protection against acrylamide-induced decrease of superoxide dismutase level at 50 mg/kg, ip administered 10 mins before acrylamide challenge for 3 days per week for 3 weeks by spectrofluorometrically (reference value: -32%); parameters: scale not given: the % may be the effect or the level left; settings: route intraperitoneal
Rattus norvegicus [9] = assay: Neuroprotective activity in Sprague-Dawley rat assessed as protection against acrylamide-induced decrease of glutathione peroxidase level at 50 mg/kg, ip administered 10 mins before acrylamide challenge for 3 days per week for 3 weeks by spectrofluorometrically (reference value: -43%); parameters: scale not given: the % may be the effect or the level left; settings: route intraperitoneal
Rattus norvegicus [10] = assay: Neuroprotective activity in Sprague-Dawley rat assessed as protection against acrylamide-induced neuronal damage at 50 mg/kg, ip administered 10 mins before acrylamide challenge for 3 days per week for 2 weeks by histopathology analysis; format: functional, organism-based; parameters: dose 50 mg/kg; settings: in the assay text read “for 3 weeks” for “for 2 weeks”
Procedure, shortened: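 Rats (n = 10 per group) given agent at 50 mg/kg i.p. in 2% Tween 10 min before ACR at 50 mg/kg i.p., 3 days/week for 3 weeks. Brain tissue examined by light photomicrography for neuronal morphology (dark neurons, chromatin clumping, vacuoles), compared with control and ACR-only rats.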

Row | Structure (SMILES) | Activity (Rattus norvegicus [1]) [%] | Activity (Rattus norvegicus [2]) [%] | Activity (Rattus norvegicus [3]) [%] | Activity (Rattus norvegicus [4]) [%] | Activity (Rattus norvegicus [5]) [%] | Activity (Rattus norvegicus [6]) [%] | Activity (Rattus norvegicus [7]) [%] | Activity (Rattus norvegicus [8]) [%] | Activity (Rattus norvegicus [9]) [%] | Activity (Rattus norvegicus [10])
1 | COc1ccc2c(c1)c(CCNC(C)=O)cn2CN1CCOCC1 | 65 | 28 | 19 | -21 | 27 | -55 | 30 | 77 | 11 | 
2 | COc1ccc2c(c1)c(CCNC(C)=O)c1sc(C3=C(c4ccccc4)CC(=N)C(C#N)=C3N)nn12 | 63 | 28 | 11 | -20 | 27 | -47 | 18 | 71 | 8 | 
3 | COc1ccc2[nH]cc(CCNC(C)=O)c2c1 [MELATONIN] | 67 | 32 | 33 | -22 | 82 | -65 | 59 | 135 | 38 | Active
4 | COc1ccc2c(c1)c(CCNC(C)=O)cn2-c1c[nH]nc1-c1ccccc1 | 60 | 11 | 3 | -17 | 9 | -40 | 6 | 41 | 3 | 
5 | COc1ccc2c(c1)c(CCNC(C)=O)c1sc(-c3c(C(C)=O)nn(-c4ccccc4)c3N)nn12 | 60 | 14 | 10 | -19 | 27 | -45 | 6 | 65 | 5 | 

Reference: ChEMBL document CHEMBL1287662, “Potent neuroprotective role of novel melatonin derivatives for management of central neuropathy induced by acrylamide in rats” (2010)
